Reference: ChEMBL document CHEMBL1122432, “Some adenine and adenosine methylene-bridged estrogens” (J Med Chem, 1983)

Experiments:
P388 [1] = assay: (§1) Concentration required for 50% Inhibition of P388 murine leukemia cells; assay type: functional; conditions: Mus musculus, read-out: ID50 (the source's name)
How it was run: (§2)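 Exponentially growing P388 murine leukemia cells were kept in medium with 10% horse serum and 1 μM mercaptoethanol. They were exposed to graded drug levels, and total cell numbers were counted 24 h later. IC50 is the concentration inhibiting growth by 50% over the test period.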

MCF7 [2] = assay: Concentration required for 50% Inhibition of human breast cancer cell line MCF-7; assay type: functional; conditions: read-out: ID50 (the source's name)
How it was run: (§3)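 Human breast cancer cells were grown in glass vials in medium with 5% calf serum and treated in log phase. Compounds were dissolved in Me2SO and diluted in medium to a final solvent concentration of at most 0.2%. Growth was followed over 2-3 days, or 5 days where noted. IC30 and IC50 are the concentrations giving 30% and 50% growth inhibition. Values average two or more experiments.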

MCF7 [3] = assay: Concentration required for 30% Inhibition of human breast cancer cell line MCF-7; assay type: functional; how it was run: as §3
Sulfotransferase 1E1 = target: T1, Sulfotransferase 1E1 (Bos taurus, UniProt P19217); assay: Inhibition of bovine estrogen sulfotransferase by the compound
T1 sequence (P19217 whole entry): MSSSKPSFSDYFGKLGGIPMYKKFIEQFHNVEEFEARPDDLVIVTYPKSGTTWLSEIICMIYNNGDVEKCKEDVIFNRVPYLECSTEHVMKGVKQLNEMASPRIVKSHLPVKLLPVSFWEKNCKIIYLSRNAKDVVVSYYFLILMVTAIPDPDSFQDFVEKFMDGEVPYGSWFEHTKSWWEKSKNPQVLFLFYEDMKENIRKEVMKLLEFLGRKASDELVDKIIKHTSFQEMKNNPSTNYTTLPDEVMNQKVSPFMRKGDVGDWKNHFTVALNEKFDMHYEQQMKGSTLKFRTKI
How it was run: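 Inhibitor was present at a fixed concentration in 90% aqueous Me2SO. Ki values were derived with relationships for competitive inhibitors.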

MCF7 [4] = assay: Concentration required for 30% Inhibition of human breast cancer cell line MCF-7; NA means no inhibition at -20 concentration; assay type: functional, cell-based; how it was run: as §3
P388 [5] = assay: as §1; assay type: functional, Mus musculus; how it was run: as §2
MCF7 [6] = assay: Inhibition of human breast cancer cell line MCF-7; assay type: functional; conditions: for IC50: read-out: ID50 (the source's name)
How it was run: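 MCF-7 breast cancer cells were grown in sterile glass scintillation vials in medium with 5% calf serum and treated in log phase. Compounds were dissolved in Me₂SO and diluted in medium, with final solvent ≤0.2%. Growth was measured over 2-3 days, or 5 days where footnoted. IC₃₀/IC₅₀ is the concentration inhibiting growth by 30/50% over the test period, averaged from two or more experiments.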

Compound: C[C@]12CC[C@@H]3c4ccc(OCCCOC[C@H]5OC(n6cnc7c(N)ncnc76)[C@H](O)[C@@H]5O)c([N+](=O)[O-])c4CC[C@H]3[C@@H]1CCC2=O (stereo not given in full)
- IC50 (P388 [1]): 15 µM
- IC50 (MCF7 [2]): 6.4 µM
- ID30 (MCF7 [3]): 3.6 µM
- Ki (Sulfotransferase 1E1): 84 µM

Compound: C[C@]12CC[C@@H]3c4ccc(OCCOC[C@H]5OC(n6cnc7c(N)ncnc76)[C@H](O)[C@@H]5O)c([N+](=O)[O-])c4CC[C@H]3[C@@H]1CCC2=O (stereo not given in full)
- IC50 (P388 [1]): 70 µM
- IC50 (MCF7 [2]): > 10 µM
- ID30 (MCF7 [3]): 11 µM
- Ki (Sulfotransferase 1E1): 32 µM

Compound: C[C@]12CC[C@@H]3c4ccc(OCCCn5cnc6c(N)ncnc65)c([N+](=O)[O-])c4CC[C@H]3[C@@H]1CCC2=O
- ID30 (MCF7 [4]): Not Active
- Ki (Sulfotransferase 1E1): 350 µM

Compound: C[C@]12CC[C@@H]3c4ccc(OCCn5cnc6c(N)ncnc65)c([N+](=O)[O-])c4CC[C@H]3[C@@H]1CCC2=O
- IC50 (P388 [1]): 30 µM
- IC50 (MCF7 [2]): 10 µM
- ID30 (MCF7 [3]): 7.8 µM
- Ki (Sulfotransferase 1E1): 1000 µM

Compound: C[C@]12CC[C@@H]3c4ccc(OCCCCn5cnc6c(N)ncnc65)c([N+](=O)[O-])c4CC[C@H]3[C@@H]1CCC2=O
- IC50 (MCF7 [2]): 4 µM
- ID30 (MCF7 [3]): 2.1 µM
- ID50 (P388 [5]): 5 µM
- Ki (Sulfotransferase 1E1): 140 µM

Compound: C[C@]12CC[C@@H]3c4ccc(OCCCn5cnc6c(N)ncnc65)cc4CC[C@H]3[C@@H]1CCC2=O
- ID30 (MCF7 [4]): Not Active
- Ki (Sulfotransferase 1E1): 1000 µM

Compound: C[C@]12CC[C@@H]3c4ccc(OP(=O)(O)OP(=O)(O)OC[C@H]5O[C@@H](n6c(Br)nc7c(N)ncnc76)[C@H](O)[C@@H]5OP(=O)(O)O)cc4CC[C@H]3[C@@H]1CCC2=O
- Ki (Sulfotransferase 1E1): 0.25 µM

Compound: COc1ccc2c(c1[N+](=O)[O-])CC[C@@H]1[C@@H]2CC[C@]2(C)C(=O)CC[C@@H]12
- ID30 (MCF7 [6]): >10 µM
- IC50 (MCF7 [6]): > 10 µM

Compound: O=c1[nH]cc(F)c(=O)[nH]1 [FLUOROURACIL]
- ID30 (MCF7 [6]): 0.2 µM
- IC50 (MCF7 [6]): 0.3 µM
